The record followed here is ChEMBL document CHEMBL1158529, “Synthesis and biological evaluation of novel C5 halogen-functionalized S-DABO as potent HIV-1 non-nucleoside reverse transcriptase inhibitors” (Bioorg Med Chem, 2010).

SMILES strings stand for the structures. pIC50: −log10 of the molar value. The source made the active and inactive calls. The calls are words filed in the database; no cut-off is given here.

One assay has as its target Human immunodeficiency virus type 1 reverse transcriptase (Human immunodeficiency virus 1) (UniProt Q72547). The assay is described as follows: Inhibition of HIV1 reverse transcriptase up to 100 uM by ELISA. An outline of the steps: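 RT assay on a poly(rA)/oligo(dT)15 homopolymer template with HIV antigen-detection ELISA read-out. Compounds were tested for loss of RT activity at concentrations up to 100 µM. Values are means of three separate experiments, with triplicate variation under 15%.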
Consider `O=c1cc(Cc2ccccc2)nc(SCc2ccccc2)[nH]1`, for which the inhibition entry is “inactive”.
Same read-out and setting: to `Cc1c(Cc2ccccc2)nc(SCc2ccc(C(C)(C)C)cc2)[nH]c1=O` belongs “inactive”; to `C=CCSc1nc(Cc2ccccc2)c(C)c(=O)[nH]1`, “inactive”.
`CC(C)(C)c1ccc(CSc2nc(Cc3ccccc3)cc(=O)[nH]2)cc1`: the inhibition result is “inactive”.
Regarding `Cc1c(Cc2ccccc2)nc(SCc2ccccc2)[nH]c1=O`, the inhibition result was “inactive”.
Turning to `Cc1c(Cc2ccccc2)nc(SCc2ccc3ccccc3c2)[nH]c1=O`, the inhibition result was “inactive”.
As to `O=c1cc(Cc2ccccc2)nc(SCc2ccc3ccccc3c2)[nH]1`, the inhibition result is “inactive”.
Consider `Cc1cccc(CSc2nc(Cc3ccccc3)c(C)c(=O)[nH]2)c1`, for which the inhibition entry is “inactive”.

For the next assay the target is unchanged. Put plainly: Ratio of compound IC50 to 5a3 IC50 for HIV1 reverse transcriptase.
Consider `O=c1cc(Cc2ccccc2)nc(SCCCc2ccccc2)[nH]1`, for which the Ratio IC50 amounted to 45.

In the next assay the target is Human immunodeficiency virus type 1 reverse transcriptase (Human immunodeficiency virus 1, UniProt Q72547). Put plainly: Inhibition of HIV1 reverse transcriptase by ELISA. The method in brief:
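HIV-1 reverse transcriptase activity measured with a poly(rA)/oligo(dT)15 homopolymer template and read by HIV antigen-detection ELISA.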
`O=c1[nH]c(SCc2ccc3ccccc3c2)nc(Cc2ccccc2)c1Br` had a negative logarithm of the IC50 (pIC50) of 4.91.
In turn, `O=c1[nH]c(SCc2ccc3ccccc3c2)nc(Cc2ccccc2)c1I` had a pIC50 of 5.69.
For the compound `O=c1[nH]c(SCCCc2ccccc2)nc(Cc2ccccc2)c1I`, the negative logarithm of the IC50 (pIC50) is 6.74.
`COc1cccc(CSc2nc(Cc3ccccc3)c(C)c(=O)[nH]2)c1` gave a negative-log IC50 (pIC50) of 4.31.
As for `O=c1[nH]c(SCc2ccccc2)nc(Cc2ccccc2)c1I`, the negative-log IC50 (pIC50) was 4.99.
For the compound `Cc1cccc(CSc2nc(Cc3ccccc3)c(Br)c(=O)[nH]2)c1`, the pIC50 is 4.57.
As to `O=c1cc(Cc2ccccc2)nc(SCCCc2ccccc2)[nH]1`, the pIC50 is 5.09.
In turn, `COc1cccc(CSc2nc(Cc3ccccc3)c(I)c(=O)[nH]2)c1` gave a negative logarithm of the IC50 (pIC50) of 5.08.
For the compound `CCOCn1c(Cc2ccccc2)c(C(C)C)c(=O)[nH]c1=O` [EMIVIRINE], the pIC50 was 6.82.
On to `Cc1ccccc1CSc1nc(Cc2ccccc2)c(Br)c(=O)[nH]1`, for which the pIC50 is 4.60.
On the same count and under the same terms, to `O=c1cc(Cc2ccccc2)nc(SCCc2ccccc2)[nH]1` belongs 4.76.
Regarding `Cc1c(Cc2ccccc2)nc(SCCc2ccccc2)[nH]c1=O`, the pIC50 was 4.22.
Same read-out and setting: to `Cc1c(Cc2ccccc2)nc(SCOCc2ccccc2)[nH]c1=O` belongs 4.72.
Turning to `O=c1[nH]c(SCCc2ccccc2)nc(Cc2ccccc2)c1Br`, the negative-log IC50 (pIC50) was 4.86.
Compound `Cc1ccccc1CSc1nc(Cc2ccccc2)c(C)c(=O)[nH]1` gave a negative logarithm of the IC50 (pIC50) of less than 4.00.
With `CC(C)(C)c1ccc(CSc2nc(Cc3ccccc3)c(I)c(=O)[nH]2)cc1`, the negative logarithm of the IC50 (pIC50) is 5.25.
`CCOCSc1nc(Cc2ccccc2)cc(=O)[nH]1`: the pIC50 was less than 4.00.
As to `CC(Sc1nc(Cc2ccccc2)cc(=O)[nH]1)c1ccccc1` (centres undefined), the pIC50 is less than 4.00.
Still for that read-out and setting: to `COc1cccc(CSc2nc(Cc3ccccc3)cc(=O)[nH]2)c1` belongs 4.04; to `O=c1cc(Cc2ccccc2)nc(SCOCc2ccccc2)[nH]1`, 4.92.
In the case of `Cc1ccccc1CSc1nc(Cc2ccccc2)c(I)c(=O)[nH]1`, the pIC50 was 5.38.
With `Cc1c(Cc2ccccc2)nc(SCCCc2ccccc2)[nH]c1=O`, the pIC50 is 5.53.
`Cc1cccc(CSc2nc(Cc3ccccc3)c(I)c(=O)[nH]2)c1` gave a pIC50 of 5.52.
Turning to `C=CCSc1nc(Cc2ccccc2)cc(=O)[nH]1`, the negative logarithm of the IC50 (pIC50) is less than 4.00.
Compound `Cc1c(Cc2ccccc2)nc(SC(C)c2ccccc2)[nH]c1=O` (centres undefined) showed a negative-log IC50 (pIC50) of less than 4.00.
As to `CCOCSc1nc(Cc2ccccc2)c(C)c(=O)[nH]1`, the pIC50 was 4.29.
Take `Cc1cccc(CSc2nc(Cc3ccccc3)cc(=O)[nH]2)c1`: the negative logarithm of the IC50 (pIC50) is 4.04.
In turn, `Cc1ccccc1CSc1nc(Cc2ccccc2)cc(=O)[nH]1` had a pIC50 of 4.32.
`O=c1[nH]c(SCCc2ccccc2)nc(Cc2ccccc2)c1I` had a negative logarithm of the IC50 (pIC50) of 5.62.

For a further assay, the target named is Human immunodeficiency virus type 1 reverse transcriptase (Human immunodeficiency virus 1) (UniProt Q72547). Put plainly: Ratio of nevirapine IC50 to compound IC50 for HIV1 reverse transcriptase.
For the compound `O=c1[nH]c(SCCCc2ccccc2)nc(Cc2ccccc2)c1I`, the Ratio IC50 was 23.
